# Experimental data taken from publication PMC8103808 (Journal of medicinal chemistry, 2020).
# Target: T1, PDI (Homo sapiens, UniProt P07237)
# Test: kinact/KI determination in PDI reductase assay with reduced PDI
# Format: biochemical
# Conditions: not given
# T1 sequence (P07237 18-508): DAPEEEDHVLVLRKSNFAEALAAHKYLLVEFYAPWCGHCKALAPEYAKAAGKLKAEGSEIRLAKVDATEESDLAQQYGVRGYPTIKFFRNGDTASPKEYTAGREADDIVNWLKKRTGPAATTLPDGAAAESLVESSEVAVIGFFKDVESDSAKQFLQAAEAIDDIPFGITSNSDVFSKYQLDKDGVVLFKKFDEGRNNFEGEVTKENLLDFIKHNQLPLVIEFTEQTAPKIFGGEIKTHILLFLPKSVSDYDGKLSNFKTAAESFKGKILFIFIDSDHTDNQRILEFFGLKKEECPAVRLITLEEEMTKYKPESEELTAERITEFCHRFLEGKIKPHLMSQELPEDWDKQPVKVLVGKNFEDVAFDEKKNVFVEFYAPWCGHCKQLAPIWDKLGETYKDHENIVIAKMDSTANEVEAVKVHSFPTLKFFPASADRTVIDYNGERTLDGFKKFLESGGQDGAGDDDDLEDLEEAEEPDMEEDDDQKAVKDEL
row,Compound,kinact/KI [M⁻¹ s⁻¹]
1,COC(=O)C1(C)c2[nH]c3ccccc3c2CCN1C(=O)CCl (stereo not drawn) [16F16],170
2,"C#CC(=O)N(c1ccc(OC)cc1OC)C(C(=O)NCC(=O)OCC)c1cccs1 (stereo not drawn) [PACMA31, reference compound]",200

# Target: T2, PDIA1 (Homo sapiens, UniProt P07237)
# Test: Glutathione competition in PDI reductase assay
# Format: biochemical
# Conditions: 5 mM GSH
# T2 sequence (P07237 18-508): as above
row,PDI inhibition in the presence of competing glutathione,Compound
1,remained active,"N#Cc1cccc(/C=C/C(=O)c2ccc(O)cc2)c1 [BAP2, reference compound]"
2,maintained potency,"CN(C)c1ccc(C(Nc2ncccn2)c2cc3c(cc2O)OCO3)cc1 (stereo not drawn) [compound 14, 6-((4-(Dimethylamino)phenyl)(pyrimidin-2-ylamino)methyl)benzo[d][1,3]dioxol-5-ol]"
3,remained active,"O=c1c(O[C@@H]2O[C@H](CO)[C@@H](O)[C@H](O)[C@H]2O)c(-c2ccc(O)c(O)c2)oc2cc(O)cc(O)c12 [isoquercetin, reference compound]"

# Target: T1, PDI
# Test: Protein mass spectrometry
# Format: binding
# Conditions: 10 μM PDI, 100 μM DTT, 100 μM compound
# How it was run: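 Recombinant human PDI (10 μM) was incubated with 100 μM test compound and 100 μM DTT for 30 min before injection for Q-TOF intact-protein mass spectrometry to detect covalent adducts.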
row,covalent binding to PDI by mass spectrometry,Compound
1,bound reduced PDI at three sites,"COc1cccc(C(c2cc3c(cc2O)OCO3)N2CCOCC2)c1OC (stereo not drawn) [6a, 6-((2,3-Dimethoxyphenyl)(morpholino)methyl)benzo[d][1,3]dioxol-5-ol]"

# Target: T1, PDI
# Test: Thermal shift assay
# Format: binding
# Conditions: oxidized PDI; 100 μM compound
row,Compound,stabilization of PDI to thermal degradation
1,"C#CC(=O)N(c1ccc(OC)cc1OC)C(C(=O)NCC(=O)OCC)c1cccs1 (stereo not drawn) [PACMA31, reference compound]",did not stabilize PDI to thermal degradation

# Target: T1, PDI
# Test: Reversibility
# Format: biochemical
# Conditions: compound concentrations 10 times that of the protein
row,PDI activity recovery after dilution,Compound
1,too active at this ratio,"COc1cccc(C(c2cc3c(cc2O)OCO3)N2CCOCC2)c1OC (stereo not drawn) [6a, 6-((2,3-Dimethoxyphenyl)(morpholino)methyl)benzo[d][1,3]dioxol-5-ol]"

# Target: T2, PDIA1
# Test: PDI reductase assay
# Format: biochemical
# Conditions: not given
row,PDI inhibition in the PDI reductase assay (in words),Compound
1,submicromolar IC50 values,"COc1cccc(C(c2ccc3cccnc3c2O)N2CCOCC2)c1OC (stereo not drawn) [5a, 7-((2,3-Dimethoxyphenyl)(morpholino)methyl)quinolin-8-ol]"
2,submicromolar IC50 values,"Oc1c(C(c2ccc(F)cc2)N2CCCCC2)ccc2cccnc12 (stereo not drawn) [5b, 7-((4-Fluorophenyl)(piperidin-1-yl)methyl)quinolin-8-ol]"
3,complete loss of the potency,"Oc1c(C(c2ccc(F)cc2)N2CCCCC2)ccc2c1CCC2 (stereo not drawn) [5k, 5-((4-Fluorophenyl)(piperidin-1-yl)methyl)-2,3-dihydro-1H-inden-4-ol]"
4,lost activity,"CN(C)c1cccc(C(c2ccc(F)cc2)N2CCCCC2)c1O (stereo not drawn) [5l, 2-(Dimethylamino)-6-((4-fluorophenyl)(piperidin-1-yl)methyl)phenol]"
5,moderate loss of activity,"Oc1cc2c(cc1C(c1ccc(F)cc1)N1CCCCC1)NCC2 (stereo not drawn) [6d, 6-((4-Fluorophenyl)(piperidin-1-yl)methyl)indolin-5-ol]"
6,completely lost activity,"Oc1cc2c(cc1C(c1ccc(F)cc1)N1CCCCC1)CCCC2 (stereo not drawn) [6g, 3-((4-Fluorophenyl)(piperidin-1-yl)methyl)-5,6,7,8-tetrahydronaphthalen-2-ol]"
7,lost activity,"COc1c(C(c2ccc(F)cc2)N2CCCCC2)ccc2ccoc12 (stereo not drawn) [compound 8, 1-((4-Fluorophenyl)(7-methoxybenzofuran-6-yl)methyl)piperidine]"
8,abolished its PDI inhibition,"Oc1cc2c(cc1C(c1ccccc1)C1CCCCC1)OCO2 (stereo not drawn) [compound 13, 6-(Cyclohexyl(phenyl)methyl)benzo[d][1,3]dioxol-5-ol]"

# Tested on: U−87 MG cells
# Test: MTT growth inhibition assay in U-87 MG cells
# Format: cell-based
# Conditions: Homo sapiens, read-out: MTT (% inhibition at 30 μM)
# How it was run: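 Cells were grown at 37 °C, 5% CO₂ in 10% FBS medium: DMEM for U-87 MG, RPMI-1640 for A-172. Duplicate wells of 3000–5000 cells were attached overnight, then exposed to 30 μM test compound for 72 h. MTT (3 mg/mL) was added for 4 h at 37 °C and formazan dissolved in DMSO before reading A570. Inhibition (%) = [1−(At−Ab)/(Ac−Ab)]×100.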
row,Compound,inhibition at 30 µM [%]
1,"Oc1c(C(c2ccc(F)cc2)N2CCCCC2)ccc2cncnc12 (stereo not drawn) [5c, 7-((4-Fluorophenyl)(piperidin-1-yl)methyl)quinazolin-8-ol]",32
2,"Oc1c(C(c2ccc(F)cc2)N2CCCCC2)ccc2nccnc12 (stereo not drawn) [5e, 6-((4-Fluorophenyl)(piperidin-1-yl)methyl)quinoxalin-5-ol]",0
3,"Oc1c(C(c2ccc(F)cc2)N2CCCCC2)ccc2scnc12 (stereo not drawn) [5f, 5-((4-Fluorophenyl)(piperidin-1-yl)methyl)benzo[d]thiazol-4-ol]",0
4,"Oc1c(C(c2ccc(F)cc2)N2CCCCC2)ccc2ccoc12 (stereo not drawn) [5g, 6-((4-Fluorophenyl)(piperidin-1-yl)methyl)benzofuran-7-ol]",0
5,"Oc1c(C(c2ccc(F)cc2)N2CCCCC2)ccc2c1OCCO2 (stereo not drawn) [5h, 6-((4-Fluorophenyl)(piperidin-1-yl)methyl)-2,3-dihydrobenzo[b][1,4]dioxin-5-ol]",0
6,"Oc1c(C(c2ccc(F)cc2)N2CCCCC2)ccc2c1OCO2 (stereo not drawn) [5i, 5-((4-Fluorophenyl)(piperidin-1-yl)methyl)benzo[d][1,3]dioxol-4-ol]",0
7,"Oc1c(C(c2ccc(F)cc2)N2CCCCC2)ccc2cnccc12 (stereo not drawn) [5j, 6-((4-Fluorophenyl)(piperidin-1-yl)methyl)isoquinolin-5-ol]",0
8,"CN(C)c1cccc(C(c2ccc(F)cc2)N2CCCCC2)c1O (stereo not drawn) [5l, 2-(Dimethylamino)-6-((4-fluorophenyl)(piperidin-1-yl)methyl)phenol]",0
9,"CC(=O)c1cc2ccc(C(c3ccc(F)cc3)N3CCCCC3)c(O)c2o1 (stereo not drawn) [5m, 1-(6-((4-Fluorophenyl)(piperidin-1-yl)methyl)-7-hydroxybenzofuran-2-yl)ethanone]",0
10,"Oc1cc(F)ccc1C(c1ccc2ccoc2c1O)N1CCCCC1 (stereo not drawn) [5n, 6-((4-Fluoro-2-hydroxyphenyl)(piperidin-1-yl)methyl)benzofuran-7-ol]",0
11,"Oc1c(C(c2ccc3c(c2)CCC3)N2CCCCC2)ccc2ccoc12 (stereo not drawn) [5o, 6-((2,3-Dihydro-1H-inden-5-yl)(piperidin-1-yl)methyl)benzofuran-7-ol]",5
12,"Oc1c(C(c2ccc3c(c2)OC(F)(F)O3)N2CCCCC2)ccc2ccoc12 (stereo not drawn) [5q, 6-((2,2-Difluorobenzo[d][1,3]dioxol-5-yl)(piperidin-1-yl)methyl)benzofuran-7-ol]",9
13,"Oc1c(C(c2ccc(C(F)(F)F)cc2)N2CCCCC2)ccc2ccoc12 (stereo not drawn) [5r, 6-(Piperidin-1-yl(4-(trifluoromethyl)phenyl)methyl)benzofuran-7-ol]",5
14,"Oc1cc2c(cc1C(c1ccc(F)cc1)N1CCCCC1)OCCO2 (stereo not drawn) [6c, 7-((4-Fluorophenyl)(piperidin-1-yl)methyl)-2,3-dihydrobenzo[b][1,4]dioxin-6-ol]",1
15,"Oc1cc2c(cc1C(c1ccc(F)cc1)N1CCCCC1)NCC2 (stereo not drawn) [6d, 6-((4-Fluorophenyl)(piperidin-1-yl)methyl)indolin-5-ol]",0
16,"COc1cccc(C(c2cc3c(cc2O)OC(F)(F)O3)N2CCOCC2)c1OC (stereo not drawn) [6e, 6-((2,3-Dimethoxyphenyl)(morpholino)methyl)-2,2-difluorobenzo[d][1,3]dioxol-5-ol]",40
17,"Oc1cc2c(cc1C(c1ccc(F)cc1)N1CCCCC1)CCCC2 (stereo not drawn) [6g, 3-((4-Fluorophenyl)(piperidin-1-yl)methyl)-5,6,7,8-tetrahydronaphthalen-2-ol]",0
18,"Oc1ccc2ncccc2c1C(c1ccc(F)cc1)N1CCCCC1 (stereo not drawn) [7a, 5-((4-Fluorophenyl)(piperidin-1-yl)methyl)quinolin-6-ol]",10
19,"Oc1ccc2scnc2c1C(c1ccc(F)cc1)N1CCCCC1 (stereo not drawn) [7b, 4-((4-Fluorophenyl)(piperidin-1-yl)methyl)benzo[d]thiazol-5-ol]",1
20,"Oc1ccc2nccnc2c1C(c1ccc(F)cc1)N1CCCCC1 (stereo not drawn) [7c, 5-((4-Fluorophenyl)(piperidin-1-yl)methyl)quinoxalin-6-ol]",0
21,"Oc1ccc2ccncc2c1C(c1ccc(F)cc1)N1CCCCC1 (stereo not drawn) [7d, 8-((4-Fluorophenyl)(piperidin-1-yl)methyl)isoquinolin-7-ol]",0
22,"Oc1ccc2cnccc2c1C(c1ccc(F)cc1)N1CCCCC1 (stereo not drawn) [7e, 5-((4-Fluorophenyl)(piperidin-1-yl)methyl)isoquinolin-6-ol]",0
23,"Oc1ccc2[nH]ccc2c1C(c1ccc(F)cc1)N1CCCCC1 (stereo not drawn) [7f, 4-((4-Fluorophenyl)(piperidin-1-yl)methyl)-1H-indol-5-ol]",0
24,"Oc1ccc2[nH]ncc2c1C(c1ccc(F)cc1)N1CCCCC1 (stereo not drawn) [7g, 4-((4-Fluorophenyl)(piperidin-1-yl)methyl)-1H-indazol-5-ol]",87
25,"Oc1ccc2[nH]ncc2c1C(c1ccc(C(F)(F)F)cc1)N1CCCCC1 (stereo not drawn) [7h, 4-(Piperidin-1-yl(4-(trifluoromethyl)phenyl)methyl)-1H-indazol-5-ol]",0
26,"O=[N+]([O-])c1ccc(C(c2c(O)ccc3[nH]ncc23)N2CCCCC2)cc1 (stereo not drawn) [7i, 4-((4-Nitrophenyl)(piperidin-1-yl)methyl)-1H-indazol-5-ol]",0
27,"Oc1ccc2[nH]ncc2c1C(c1ccc(-c2nccs2)cc1)N1CCCCC1 (stereo not drawn) [7j, 4-(Piperidin-1-yl(4-(thiazol-2-yl)phenyl)methyl)-1H-indazol-5-ol]",0
28,"Oc1ccc2[nH]ncc2c1C(c1ccc(-n2cccc2)cc1)N1CCCCC1 (stereo not drawn) [7k, 4-((4-(1H-Pyrrol-1-yl)phenyl)(piperidin-1-yl)methyl)-1H-indazol-5-ol]",0
29,"Oc1ccc2[nH]ncc2c1C(c1ccc(-c2cncnc2)cc1)N1CCCCC1 (stereo not drawn) [7l, 4-(Piperidin-1-yl(4-(pyrimidin-5-yl)phenyl)methyl)-1H-indazol-5-ol]",0
